# Measured values from ChEMBL document CHEMBL4689842, “EUbOPEN Chemogenomics Library wave 1” (2021).
# Test system: U2OS
# Assay: Multiplex assay against U2OS
# Format: toxicity, cell-based
# Conditions: human
# Procedure, shortened: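 Hoechst33342, BioTracker Green Microtubule Cytoskeleton Dye, MitoTracker Red and Annexin V Alexa Fluor 680 were added to live cells at seeding, and imaging on a CQ1 microscope at 37°C and 5% CO2 followed compound addition. Gating by CellPathfinder machine learning separated cells into Hoechst high-intensity objects or normal cells, then normal cells into healthy, pyknosed or fragmented nuclei, then pyknosed cells into mitotic or apoptotic. Per cents of healthy-nucleus cells are reported for the tubulin, mitochondrial-mass and membrane-permeability phenotypes.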
# [1] = 12 h, 1 µM, compound concentration 1 uM, replicate 1
# [2] = 12 h, 1 µM, compound concentration 1 uM, replicate 2
# [3] = 12 h, 10 µM, compound concentration 10 uM, replicate 1
# [4] = 12 h, 10 µM, compound concentration 10 uM, replicate 2
# [5] = 24 h, 1 µM, compound concentration 1 uM, replicate 1
# [6] = 24 h, 1 µM, compound concentration 1 uM, replicate 2
# [7] = 24 h, 10 µM, compound concentration 10 uM, replicate 1
# [8] = 24 h, 10 µM, compound concentration 10 uM, replicate 2
# [9] = 48 h, 1 µM, compound concentration 1 uM, replicate 1
# [10] = 48 h, 1 µM, compound concentration 1 uM, replicate 2
# [11] = 48 h, 10 µM, compound concentration 10 uM, replicate 1
# [12] = 48 h, 10 µM, compound concentration 10 uM, replicate 2
smiles,measurement,setting,value
CCCS(=O)(=O)c1nc(NC2CC2)cc(-c2ccc3c(ccn3C3CC(C)(C)NC(C)(C)C3)c2)n1,Population Apoptotic (%),[1],39%
same,Population Fragmented Nuclei (%),[1],16%
same,Population Healthy Nuclei (%),[1],62%
same,Population Hoechst High Intensity Objects (%),[1],6%
same,Population Membrane Permeable-Phenotype (%),[1],8%
same,Population Mitochondria Different-Phenotype (%),[1],30%
same,Population Mitotic Cells (%),[1],60%
same,Population Normal (%),[1],93%
same,Population Pyknosed Nuclei (%),[1],21%
same,Population Tubulin-Different-Phenotype (%),[1],24%
same,Total Cell Count,[1],588
same,Population Apoptotic (%),[2],38%
same,Population Fragmented Nuclei (%),[2],14%
same,Population Healthy Nuclei (%),[2],71%
same,Population Hoechst High Intensity Objects (%),[2],5%
same,Population Membrane Permeable-Phenotype (%),[2],5%
same,Population Mitochondria Different-Phenotype (%),[2],41%
same,Population Mitotic Cells (%),[2],61%
same,Population Normal (%),[2],94%
same,Population Pyknosed Nuclei (%),[2],13%
same,Population Tubulin-Different-Phenotype (%),[2],29%
same,Total Cell Count,[2],1044
same,Population Apoptotic (%),[3],86%
same,Population Fragmented Nuclei (%),[3],83%
same,Population Healthy Nuclei (%),[3],0%
same,Population Hoechst High Intensity Objects (%),[3],6%
same,Population Membrane Permeable-Phenotype (%),[3],0%
same,Population Mitochondria Different-Phenotype (%),[3],0%
same,Population Mitotic Cells (%),[3],13%
same,Population Normal (%),[3],93%
same,Population Pyknosed Nuclei (%),[3],16%
same,Population Tubulin-Different-Phenotype (%),[3],0%
same,Total Cell Count,[3],142
same,Population Apoptotic (%),[4],92%
same,Population Fragmented Nuclei (%),[4],75%
same,Population Healthy Nuclei (%),[4],4%
same,Population Hoechst High Intensity Objects (%),[4],7%
same,Population Membrane Permeable-Phenotype (%),[4],100%
same,Population Mitochondria Different-Phenotype (%),[4],38%
same,Population Mitotic Cells (%),[4],7%
same,Population Normal (%),[4],92%
same,Population Pyknosed Nuclei (%),[4],19%
same,Population Tubulin-Different-Phenotype (%),[4],84%
same,Total Cell Count,[4],101
same,Population Apoptotic (%),[5],50%
same,Population Fragmented Nuclei (%),[5],16%
same,Population Healthy Nuclei (%),[5],67%
same,Population Hoechst High Intensity Objects (%),[5],10%
same,Population Membrane Permeable-Phenotype (%),[5],5%
same,Population Mitotic Cells (%),[5],50%
same,Population Normal (%),[5],89%
same,Population Pyknosed Nuclei (%),[5],16%
same,Population Tubulin-Different-Phenotype (%),[5],9%
same,Total Cell Count,[5],749
same,Population Apoptotic (%),[6],22%
same,Population Fragmented Nuclei (%),[6],15%
same,Population Healthy Nuclei (%),[6],66%
same,Population Hoechst High Intensity Objects (%),[6],5%
same,Population Membrane Permeable-Phenotype (%),[6],10%
same,Population Mitochondria Different-Phenotype (%),[6],21%
same,Population Mitotic Cells (%),[6],77%
same,Population Normal (%),[6],94%
same,Population Pyknosed Nuclei (%),[6],18%
same,Population Tubulin-Different-Phenotype (%),[6],29%
same,Total Cell Count,[6],1113
same,Population Apoptotic (%),[7],86%
same,Population Fragmented Nuclei (%),[7],80%
same,Population Healthy Nuclei (%),[7],0%
same,Population Hoechst High Intensity Objects (%),[7],6%
same,Population Membrane Permeable-Phenotype (%),[7],100%
same,Population Mitochondria Different-Phenotype (%),[7],25%
same,Population Mitotic Cells (%),[7],13%
same,Population Normal (%),[7],93%
same,Population Pyknosed Nuclei (%),[7],18%
same,Population Tubulin-Different-Phenotype (%),[7],100%
same,Total Cell Count,[7],151
same,Population Apoptotic (%),[8],90%
same,Population Fragmented Nuclei (%),[8],73%
same,Population Healthy Nuclei (%),[8],10%
same,Population Hoechst High Intensity Objects (%),[8],7%
same,Population Membrane Permeable-Phenotype (%),[8],96%
same,Population Mitochondria Different-Phenotype (%),[8],75%
same,Population Mitotic Cells (%),[8],10%
same,Population Normal (%),[8],92%
same,Population Pyknosed Nuclei (%),[8],15%
same,Population Tubulin-Different-Phenotype (%),[8],96%
same,Total Cell Count,[8],104
same,Population Apoptotic (%),[9],37%
same,Population Fragmented Nuclei (%),[9],16%
same,Population Healthy Nuclei (%),[9],69%
same,Population Hoechst High Intensity Objects (%),[9],6%
same,Population Membrane Permeable-Phenotype (%),[9],5%
same,Population Mitochondria Different-Phenotype (%),[9],15%
same,Population Mitotic Cells (%),[9],62%
same,Population Normal (%),[9],93%
same,Population Pyknosed Nuclei (%),[9],14%
same,Population Tubulin-Different-Phenotype (%),[9],14%
same,Total Cell Count,[9],831
same,Population Apoptotic (%),[10],58%
same,Population Fragmented Nuclei (%),[10],11%
same,Population Healthy Nuclei (%),[10],68%
same,Population Hoechst High Intensity Objects (%),[10],8%
same,Population Membrane Permeable-Phenotype (%),[10],24%
same,Population Mitochondria Different-Phenotype (%),[10],17%
same,Population Mitotic Cells (%),[10],41%
same,Population Normal (%),[10],91%
same,Population Pyknosed Nuclei (%),[10],20%
same,Population Tubulin-Different-Phenotype (%),[10],23%
same,Total Cell Count,[10],1197
same,Population Apoptotic (%),[11],90%
same,Population Fragmented Nuclei (%),[11],81%
same,Population Healthy Nuclei (%),[11],1%
same,Population Hoechst High Intensity Objects (%),[11],7%
same,Population Membrane Permeable-Phenotype (%),[11],100%
same,Population Mitochondria Different-Phenotype (%),[11],37%
same,Population Mitotic Cells (%),[11],9%
same,Population Normal (%),[11],92%
same,Population Pyknosed Nuclei (%),[11],16%
same,Population Tubulin-Different-Phenotype (%),[11],75%
same,Total Cell Count,[11],198
same,Population Apoptotic (%),[12],80%
same,Population Fragmented Nuclei (%),[12],73%
same,Population Healthy Nuclei (%),[12],15%
same,Population Hoechst High Intensity Objects (%),[12],8%
same,Population Membrane Permeable-Phenotype (%),[12],97%
same,Population Mitochondria Different-Phenotype (%),[12],81%
same,Population Mitotic Cells (%),[12],19%
same,Population Normal (%),[12],91%
same,Population Pyknosed Nuclei (%),[12],10%
same,Population Tubulin-Different-Phenotype (%),[12],94%
same,Total Cell Count,[12],131
Cc1cc(C)c(S(=O)(=O)N(Cc2ccc(-c3cccc(S(C)(=O)=O)c3)cc2)Cc2ccc(C(F)(F)F)o2)c(C)c1,Population Apoptotic (%),[1],50%
same,Population Fragmented Nuclei (%),[1],9%
same,Population Healthy Nuclei (%),[1],84%
same,Population Hoechst High Intensity Objects (%),[1],7%
same,Population Membrane Permeable-Phenotype (%),[1],4%
same,Population Mitochondria Different-Phenotype (%),[1],18%
same,Population Mitotic Cells (%),[1],50%
same,Population Normal (%),[1],92%
same,Population Pyknosed Nuclei (%),[1],6%
same,Population Tubulin-Different-Phenotype (%),[1],12%
same,Total Cell Count,[1],77
same,Population Apoptotic (%),[2],66%
same,Population Fragmented Nuclei (%),[2],15%
same,Population Healthy Nuclei (%),[2],80%
same,Population Hoechst High Intensity Objects (%),[2],6%
same,Population Membrane Permeable-Phenotype (%),[2],3%
same,Population Mitochondria Different-Phenotype (%),[2],21%
same,Population Mitotic Cells (%),[2],33%
same,Population Normal (%),[2],93%
same,Population Pyknosed Nuclei (%),[2],3%
same,Population Tubulin-Different-Phenotype (%),[2],27%
same,Total Cell Count,[2],72
same,Population Apoptotic (%),[3],31%
same,Population Fragmented Nuclei (%),[3],8%
same,Population Healthy Nuclei (%),[3],81%
same,Population Hoechst High Intensity Objects (%),[3],5%
same,Population Membrane Permeable-Phenotype (%),[3],58%
same,Population Mitochondria Different-Phenotype (%),[3],27%
same,Population Mitotic Cells (%),[3],68%
same,Population Normal (%),[3],94%
same,Population Pyknosed Nuclei (%),[3],10%
same,Population Tubulin-Different-Phenotype (%),[3],85%
same,Total Cell Count,[3],104
same,Population Apoptotic (%),[4],0%
same,Population Fragmented Nuclei (%),[4],14%
same,Population Healthy Nuclei (%),[4],77%
same,Population Hoechst High Intensity Objects (%),[4],22%
same,Population Membrane Permeable-Phenotype (%),[4],3%
same,Population Mitochondria Different-Phenotype (%),[4],3%
same,Population Mitotic Cells (%),[4],100%
same,Population Normal (%),[4],77%
same,Population Pyknosed Nuclei (%),[4],8%
same,Population Tubulin-Different-Phenotype (%),[4],11%
same,Total Cell Count,[4],81
same,Population Apoptotic (%),[5],40%
same,Population Fragmented Nuclei (%),[5],10%
same,Population Healthy Nuclei (%),[5],82%
same,Population Hoechst High Intensity Objects (%),[5],3%
same,Population Membrane Permeable-Phenotype (%),[5],3%
same,Population Mitochondria Different-Phenotype (%),[5],13%
same,Population Mitotic Cells (%),[5],60%
same,Population Normal (%),[5],96%
same,Population Pyknosed Nuclei (%),[5],7%
same,Population Tubulin-Different-Phenotype (%),[5],9%
same,Total Cell Count,[5],89
same,Population Apoptotic (%),[6],0%
same,Population Fragmented Nuclei (%),[6],14%
same,Population Healthy Nuclei (%),[6],80%
same,Population Hoechst High Intensity Objects (%),[6],1%
same,Population Membrane Permeable-Phenotype (%),[6],5%
same,Population Mitochondria Different-Phenotype (%),[6],18%
same,Population Mitotic Cells (%),[6],100%
same,Population Normal (%),[6],98%
same,Population Pyknosed Nuclei (%),[6],5%
same,Population Tubulin-Different-Phenotype (%),[6],32%
same,Total Cell Count,[6],86
same,Population Apoptotic (%),[7],41%
same,Population Fragmented Nuclei (%),[7],11%
same,Population Healthy Nuclei (%),[7],71%
same,Population Hoechst High Intensity Objects (%),[7],6%
same,Population Membrane Permeable-Phenotype (%),[7],47%
same,Population Mitochondria Different-Phenotype (%),[7],32%
same,Population Mitotic Cells (%),[7],58%
same,Population Normal (%),[7],93%
same,Population Pyknosed Nuclei (%),[7],17%
same,Population Tubulin-Different-Phenotype (%),[7],87%
same,Total Cell Count,[7],133
same,Population Apoptotic (%),[8],14%
same,Population Fragmented Nuclei (%),[8],15%
same,Population Hoechst High Intensity Objects (%),[8],10%
same,Population Membrane Permeable-Phenotype (%),[8],5%
same,Population Mitochondria Different-Phenotype (%),[8],10%
same,Population Mitotic Cells (%),[8],85%
same,Population Normal (%),[8],89%
same,Population Pyknosed Nuclei (%),[8],13%
same,Population Tubulin-Different-Phenotype (%),[8],15%
same,Total Cell Count,[8],109
same,Population Apoptotic (%),[9],64%
same,Population Fragmented Nuclei (%),[9],6%
same,Population Healthy Nuclei (%),[9],83%
same,Population Hoechst High Intensity Objects (%),[9],3%
same,Population Membrane Permeable-Phenotype (%),[9],1%
same,Population Mitochondria Different-Phenotype (%),[9],7%
same,Population Mitotic Cells (%),[9],35%
same,Population Normal (%),[9],96%
same,Population Pyknosed Nuclei (%),[9],9%
same,Population Tubulin-Different-Phenotype (%),[9],4%
same,Total Cell Count,[9],116
same,Population Apoptotic (%),[10],50%
same,Population Fragmented Nuclei (%),[10],9%
same,Population Healthy Nuclei (%),[10],84%
same,Population Hoechst High Intensity Objects (%),[10],2%
same,Population Membrane Permeable-Phenotype (%),[10],6%
same,Population Mitochondria Different-Phenotype (%),[10],25%
same,Population Mitotic Cells (%),[10],50%
same,Population Normal (%),[10],97%
same,Population Pyknosed Nuclei (%),[10],5%
same,Population Tubulin-Different-Phenotype (%),[10],34%
same,Total Cell Count,[10],123
same,Population Apoptotic (%),[11],55%
same,Population Fragmented Nuclei (%),[11],9%
same,Population Healthy Nuclei (%),[11],72%
same,Population Hoechst High Intensity Objects (%),[11],3%
same,Population Membrane Permeable-Phenotype (%),[11],24%
same,Population Mitochondria Different-Phenotype (%),[11],24%
same,Population Mitotic Cells (%),[11],45%
same,Population Normal (%),[11],96%
same,Population Pyknosed Nuclei (%),[11],18%
same,Population Tubulin-Different-Phenotype (%),[11],55%
same,Total Cell Count,[11],181
same,Population Apoptotic (%),[12],25%
same,Population Fragmented Nuclei (%),[12],7%
same,Population Healthy Nuclei (%),[12],82%
same,Population Membrane Permeable-Phenotype (%),[12],6%
same,Population Mitochondria Different-Phenotype (%),[12],10%
same,Population Mitotic Cells (%),[12],75%
same,Population Pyknosed Nuclei (%),[12],10%
same,Population Tubulin-Different-Phenotype (%),[12],13%
same,Total Cell Count,[12],148
